High-throughput results as filed in PubChem.
PMI act: increases human mannose-6-phosphate isomerase activity | P34949 | purified human PMI, coupled resazurin fluorescence, 20 min; stronger effect = higher value; 1 = vehicle control, 0 substrate-free wells | activation factor at 20 µM | 0.005% of 190,000 active | AID 1214;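 active = activation factor of 2 or more at 20 µM, relative to plate controls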
Target sequence (P34949 whole entry, looked up): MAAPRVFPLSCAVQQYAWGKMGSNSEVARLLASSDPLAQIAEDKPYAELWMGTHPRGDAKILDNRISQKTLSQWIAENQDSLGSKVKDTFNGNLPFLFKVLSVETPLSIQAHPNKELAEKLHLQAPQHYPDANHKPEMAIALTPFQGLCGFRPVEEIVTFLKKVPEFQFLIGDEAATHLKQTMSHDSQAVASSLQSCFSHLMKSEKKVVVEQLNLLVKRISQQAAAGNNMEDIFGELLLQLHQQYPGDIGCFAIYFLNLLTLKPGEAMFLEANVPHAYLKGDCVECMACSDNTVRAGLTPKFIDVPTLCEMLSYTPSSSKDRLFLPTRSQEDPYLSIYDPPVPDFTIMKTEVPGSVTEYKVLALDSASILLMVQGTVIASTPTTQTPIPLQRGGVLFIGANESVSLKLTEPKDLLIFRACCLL
PMI act satM6P: increases human PMI activity with near-saturating mannose 6-phosphate; P34949; coupled PMI enzyme assay, resazurin fluorescence, 20 min; stronger effect = higher value; 1 = untreated enzyme, 0 = substrate-free blank; activation factor at 20 µM; 0.34% of 190,000 active; AID 1216;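 active = activation factor of 2 or more at 20 µM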
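Test system: human PMI in coupled enzyme assay; Input: PMI at 15 ng/mL final; Medium: HEPES buffer, pH 7.4; Schedule: 20 min incubation at room temperature; Technique: resorufin fluorescence at Ex 544/Em 590 nm; Compound: 20 µM single dose; Probe or stimulus: Near-saturating mannose-6-phosphate, 1.0 mM.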
TNAP act hiacc: increases human TNAP activity under high phosphate acceptor concentration; P05186; purified TNAP, CDP-star luminescence, 1 M DEA, 30 min; stronger effect = higher value; 0 = EDTA background, 1 = DMSO-only activity; activation factor at 20 µM; 200,000 tested, under 10 active; AID 1136;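 active = activation factor at least 2 at 20 µM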
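Measured by: Luminescent substrate turnover signal | Test system: Human TNAP | Input: TNAP 1/800 final | Dosing: 20 µM single point | Schedule: 30 min, room temperature | Controls: EDTA wells as negative control, DMSO wells as positive control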
TNAP inh no acc: blocks human TNAP activity with no phosphate acceptor present; purified TNAP, CDP-star luminescence, 30 min; inhibition, % at 20 µM; 0.26% of 200,000 active;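 active = tissue-nonspecific alkaline phosphatase inhibition above about 50% at 20 µM in the single-dose screen, limit read from the data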;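 note: 0% = DMSO negative control and 100% = EDTA positive control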
TNAP inh hiacc: inhibitors of human TNAP at high phosphate acceptor concentration; 0.03% of 200,000 active; inhibition, % at 20 µM; purified TNAP, CDP-star luminescence, 1 M DEA; P05186;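 active = over 50% inhibition of tissue-nonspecific alkaline phosphatase at 20 µM in the single-dose screen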;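 note: plate controls were DMSO wells for no effect and EDTA-quenched wells as full inhibition for full effect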
Numbers without * were called inactive; . = no result given. Rows were chosen to be rich in hits. Some 0.64% of all compounds tested hit in one or more screens of this group.

SMILES	PMI act	PMI act satM6P	TNAP act hiacc	TNAP inh no acc	TNAP inh hiacc
CC(=O)c1ccc2noc(-c3ccc(F)cc3)c2c1	1.7	2.1*	0.9	2.3	6.3
Nc1nc(Cl)cc(N2CCC(c3cc(-c4ccc(Cl)cc4Cl)n[nH]3)CC2)n1	0.9	0.9	1	55.9*	-0.8
O=C(COc1ccc(/C=N/NC(=O)c2ccccc2O)cc1)Nc1ccccc1	1.1	1.1	1	-14.4	-3.3
Cc1ccc(Sc2ccc(CN3CCCCC3)cc2[N+](=O)[O-])cc1	1	1	0.7	-6.9	30.9
Cn1c(=S)[nH]c2ccccc21	1.1	1.1	1	8.6	-4.5
CCOC(=O)c1cc2c(=O)n3ccccc3nc2n(CCOC)c1=NC(=O)c1ccncc1	1.3	1.4	1	-7.7	-4.9
COc1ccc(C2=NN(C(N)=S)C(c3ccco3)C2)cc1 (configuration not stated)	0.8	0.6	1	-3.8	2.0
CS/C(N)=N/N=C/c1ccc([N+](=O)[O-])cc1	1.6	2.5*	0.9	14.6	6.0
Cc1ccc(N(C(=O)c2cnccn2)C(C(=O)NC2CCCCC2)c2ccc(O)cc2)cc1 (configuration not stated)	.	.	1	-8.8	-1.0
CN(C)c1nc(N)nc(CSc2n[nH]c(-c3ccccc3)n2)n1	1	0.9	1	67.8*	-0.4
Cc1ccc(NC(=O)c2ccccc2OCc2ccc([N+](=O)[O-])cc2)nc1	1	1.1	1	-11.9	-3.7
CCOc1cc(/C=N/Nc2ccccc2Cl)ccc1OCC(=O)O	1.9	3.1*	1	-17.5	-4.7
CC1CCCCC1NC(=O)COC(=O)c1c2c(nc3ccccc13)/C(=C/c1ccco1)CC2 (configuration not stated)	1.7	2*	0.9	-1.6	11.6
CCOC(=O)C1(CCOc2ccccc2)CCN(Cc2cccc3nonc23)CC1	0.9	0.9	1	-3.0	-2.0
COc1cc(/C=N/Nc2ccccc2)ccc1OC(=O)c1cccs1	1.5	2.2*	1	-17.9	-1.4
CN(C)c1nc(N)nc(CSc2nnnn2-c2ccc(F)cc2)n1	0.9	1	1	-19.6	-2.4
Cc1cccc(NC(=O)C2SC(=Nc3c(C)cccc3C)C(C(=O)N3CCOCC3)=C2N)c1 (configuration not stated)	1.2	1.4	1	-10.5	-1.1
Cc1ncccc1C(=O)N1CCCC(CNC(=O)C2(c3ccc(Cl)cc3)CC2)C1 (configuration not stated)	1	1.1	1.1	-16.3	-9.7
O=c1c2ccccc2cnn1Cc1n[nH]c(=S)n1-c1ccc(F)c(Cl)c1	1	1	1	0.6	-4.4
COc1ccc(-c2nc(N)n[nH]2)cc1	0.9	1	1	62.6*	-3.3
O=C(c1ccco1)N1CCN(S(=O)(=O)N2CCOCC2)CC1	1	1	1.1	-7.8	-5.1
CCC(C)NC(=S)Nc1ccc(C(=O)OC)cc1 (configuration not stated)	0.9	1	1	-2.1	-2.4
CCOC(=O)c1cc2c(=O)n3ccccc3nc2n(C(C)C)c1=NC(=O)c1ccncc1	1.4	2.2*	1.1	-9.5	-6.1
CN(C)c1ccc(/C=C(\C#N)C(=O)Nc2nc3c(s2)CCN(Cc2ccccc2)C3)cc1	1.1	1	0.7	55.4*	26.0
CC(=O)c1c(C(C)=O)c(C)n(-c2cccc3cccnc23)c1C	1	1	1	-11.2	-2.1
SMILES	PMI act	PMI act satM6P	TNAP act hiacc	TNAP inh no acc	TNAP inh hiacc
O=C(CCCn1c(=O)[nH]c2ccc(Br)cc2c1=O)NCc1ccc(Cl)cc1	1	1	1.1	-16.3	-5.9
O=C(O)c1cccc(N/N=C/C2=C(Cl)c3cc(Cl)ccc3SC2)c1	1.7	2.5*	0.9	1.8	6.5
COc1cccc(/C=N/NC(=O)c2cc(-c3cccn3C)n[nH]2)c1O	0.9	1.2	1	-156.9	1.6
COc1cc(/C=N/Nc2ccc(Cl)c(C(=O)O)c2)ccc1OC(=O)c1ccco1	1.6	1.5	1	-8.5	-1.4
Cc1ccc(C2CC(=O)NC(SCC(N)=O)=C2C#N)s1 (configuration not stated)	1	1	1.1	-3.5	-6.1
COc1cc(/C=N/Nc2ccc(Cl)c(C(=O)O)c2)ccc1OC(=O)c1cccs1	1.6	2.4*	1	-10.4	-1.0
